The results in this text go back to ChEMBL document CHEMBL4715925, “Sulfamoylbenzamide-based Capsid Assembly Modulators for Selective Inhibition of Hepatitis B Viral Replication” (ACS Med Chem Lett, 2021).

One may read the EC50 as the concentration giving half of the maximal effect. For orientation: CC50 means the concentration at which the toxic effect on the cells reaches its halfway point. By half-life is commonly meant the time in which the quantity being followed falls by half. By IC50 is commonly meant the point on the concentration scale where inhibition reaches its midpoint. Lower therefore signals greater potency in that assay. Usually Cmax stands for the maximum level reached in the sampled fluid or tissue. In general, Tmax refers to the time from dosing to the highest level. The AUC(0-t) is exposure summed from dosing to a finite time, without extrapolation to infinity. As usually defined, the bioavailability is the share of a dose that reaches the circulation, judged against a reference dose that is usually intravenous. Usually AUC(0-inf) stands for total exposure, with the tail of the curve extrapolated. A high value points to more exposure. By clearance is commonly meant the rate of elimination divided by the concentration.

The subject of data set [1] is Hepatitis B virus. As to the kind of experiment: Antiviral activity against Hepatitis B genotype D virus infected in HepG2 2.2.15 cells assessed as inhibition of viral DNA incubated for 5 days by qPCR analysis. The following applies: HepG2 2.2.15, 120 h. Type of data set: functional, cell-based. A digest of the protocol:
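HepG2.2.15 cells were incubated with compound for 5 days. HBV DNA was then purified from the culture supernatant and quantified by real-time PCR.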
For orientation: In qPCR the cycle at which signal appears reflects the starting amount.

Data set [2] can be described thus: Selectivity index, ratio of CC50 for human […] cells to EC50 for Hepatitis B virus. Type of data set: toxicity. The following applies: read-out: Ratio CC50/EC50.
Data set [3] can be described thus: Cytotoxicity against human HepG2 2.2.15 cells assessed as reduction in cell viability incubated for 5 days by MTT assay. Type of data set: cell-based. The conditions noted are these: time 5 day. A digest of the protocol: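 HepG2.2.15 cells were incubated with compound, then cell viability was measured. Mean ± SD of three independent experiments.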
Data set [4] in a line: Metabolic stability in rat liver microsomes assessed as half life at 1 uM incubated for 30 mins by LC-MS/MS analysis. Type of data set: ADME, Microsome. A digest of the protocol:
(§1)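 Phase-I stability in rat or human liver microsomes, given as % remaining after 30 min, with half-life also derived. n = 3, mean ± SD.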
A general note: Liver microsomes are a subcellular fraction often used to study metabolism.

The target of data set [5] is Cytochrome P450 3A4 (Homo sapiens, UniProt P08684). As to the kind of experiment: Inhibition of human liver microsome CYP3A4 using […] as substrate incubated for 20 mins by LC-MS/MS with HPLC analysis. The format is ADME, microsomes. A digest of the protocol:
(§2)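 Cocktail-substrate assay in human liver microsomes; IC50 reported for CYP1A2, 2C9, 2C19, 2D6 and 3A4. n = 3, mean ± SD.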

A short description of data set [6]: Cmax in Sprague-Dawley rat at 5 mg/kg, po by LC-MS/MS analysis. The format is ADME, organism-based. More on the design: route oral, dose 5 mg/kg. The conditions noted are these: in vivo. A digest of the protocol: (§3)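 Male SD rats, 5 mg/kg given i.v. or p.o.; plasma concentration–time courses followed. Parameters: Tmax, Cmax, terminal T1/2, AUClast, AUC to infinity, total plasma clearance, Vss, oral bioavailability (Ft). Values are mean ± SD of at least three independent experiments.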

The nature of data set [7]: Tmax in Sprague-Dawley rat at 5 mg/kg, po by LC-MS/MS analysis. The format is ADME, organism-based. The following applies: in vivo. A digest of the protocol:
as §3

Data set [8] concerns the target Voltage-gated inwardly rectifying potassium channel KCNH2 (Homo sapiens, UniProt Q12809). As to the kind of experiment: Inhibition of human ERG by fluorescence polarization assay. (Fluorescence polarisation rises when a labelled molecule tumbles more slowly, as on binding a larger partner.)
Data set [9] in a line: Metabolic stability in human liver microsomes assessed as compound remaining at 1 uM incubated for 30 mins by LC-MS/MS analysis. Type of data set: ADME, Microsome. The conditions noted are these: read-out: Stabilty. A digest of the protocol: as §1
Data set [10] is described as follows: AUClast in Sprague-Dawley rat at 5 mg/kg, po by LC-MS/MS analysis. The format is ADME, organism-based. More on the design: time 0 - last, route oral, dose 5 mg/kg. The following applies: in vivo. A digest of the protocol:
as §3

Data set [11] deals with T1, Cytochrome P450 1A2 (Homo sapiens, UniProt P05177).
T1 sequence (P05177 whole entry): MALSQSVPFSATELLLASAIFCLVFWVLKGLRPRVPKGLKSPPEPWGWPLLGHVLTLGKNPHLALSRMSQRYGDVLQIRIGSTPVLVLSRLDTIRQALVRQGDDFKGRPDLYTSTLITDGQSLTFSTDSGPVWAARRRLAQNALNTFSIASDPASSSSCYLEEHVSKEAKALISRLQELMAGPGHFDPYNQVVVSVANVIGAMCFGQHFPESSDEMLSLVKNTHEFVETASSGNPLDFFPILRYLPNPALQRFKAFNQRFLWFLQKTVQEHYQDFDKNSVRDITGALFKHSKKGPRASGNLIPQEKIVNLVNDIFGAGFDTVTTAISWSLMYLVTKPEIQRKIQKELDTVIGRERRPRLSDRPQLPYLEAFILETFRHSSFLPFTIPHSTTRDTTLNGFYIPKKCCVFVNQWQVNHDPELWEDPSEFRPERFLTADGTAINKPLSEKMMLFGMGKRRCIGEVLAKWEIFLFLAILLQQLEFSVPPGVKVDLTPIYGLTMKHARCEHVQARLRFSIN
As to the kind of experiment: Inhibition of human liver microsome CYP1A2 using phenacetin as substrate incubated for 20 mins by LC-MS/MS with HPLC analysis. The format is ADME, microsomes. A digest of the protocol:
as §2

Data set [12] is described as follows: Protein binding in rat plasma at 5 uM incubated for 4 hrs by LC-MS/MS analysis. Type of data set: ADME, cell-free. The conditions noted are these: read-out: PPB (converted).
Data set [13] is described as follows: Volume of distribution at steady state in Sprague-Dawley rat at 5 mg/kg, iv by LC-MS/MS analysis. The format is ADME, organism-based. The following applies: in vivo, read-out: Vdss. A digest of the protocol: as §3
In data set [14] the target is Cytochrome P450 2D6 (Homo sapiens, UniProt P10635). As to the kind of experiment: Inhibition of human liver microsome CYP2D6 using dextromethorphan as substrate incubated for 20 mins by LC-MS/MS with HPLC analysis. The format is ADME, microsomes. A digest of the protocol:
as §2

The nature of data set [15]: Stability in human plasma assessed as compound remaining at 5 uM incubated for 4 hrs by LC-MS/MS analysis. The format is ADME, cell-free. The following applies: read-out: Stabilty. A digest of the protocol: (§4)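 Incubated in rat or human plasma at 37 °C for 4 h; result is % compound remaining. n = 3, mean ± SD.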
Data set [16] addresses Cytochrome P450 2C9 (Homo sapiens, UniProt P11712). Kind of data set: Inhibition of human liver microsome CYP2C9 using tolbutamide as substrate incubated for 20 mins by LC-MS/MS with HPLC analysis. The format is ADME, microsomes. A digest of the protocol:
as §2

Data set [17] in a line: Half life in Sprague-Dawley rat at 5 mg/kg, po by LC-MS/MS analysis. The format is ADME, organism-based. The following applies: in vivo. A digest of the protocol: as §3
Data set [18] is described as follows: Oral bioavailability in Sprague-Dawley rat at 5 mg/kg by LC-MS/MS analysis. The format is ADME, organism-based. The conditions noted are these: in vivo. A digest of the protocol:
as §3

A short description of data set [19]: AUClast in Sprague-Dawley rat at 5 mg/kg, iv by LC-MS/MS analysis. The conditions noted are these: in vivo. The format is ADME, organism-based. More on the design: route intravenous, time 0 - last, dose 5 mg/kg. A digest of the protocol:
as §3

The nature of data set [20]: Metabolic stability in human liver microsomes assessed as half life at 1 uM incubated for 30 mins by LC-MS/MS analysis. The format is ADME, Microsome. A digest of the protocol:
as §1

Data set [21] is described as follows: AUC (0 to infinity) in Sprague-Dawley rat at 5 mg/kg, po by LC-MS/MS analysis. The format is ADME, organism-based. More on the design: time infinity, route oral, dose 5 mg/kg. The following applies: in vivo. A digest of the protocol:
as §3

For data set [22], the target named is Cytochrome P450 2C19 (Homo sapiens, UniProt P33261). Kind of data set: Inhibition of human liver microsome CYP2C19 using S-mephenytoin as substrate incubated for 20 mins by LC-MS/MS with HPLC analysis. The format is ADME, microsomes. A digest of the protocol: as §2
A short description of data set [23]: Metabolic stability in rat liver microsomes assessed as compound remaining at 1 uM incubated for 30 mins by LC-MS/MS analysis. Type of data set: ADME, Microsome. The conditions noted are these: read-out: Stabilty. A digest of the protocol: as §1
Data set [24] can be described thus: Half life in Sprague-Dawley rat at 5 mg/kg, iv by LC-MS/MS analysis. Type of data set: ADME, organism-based. The following applies: in vivo. A digest of the protocol:
as §3

Data set [25] is described as follows: Clearance in Sprague-Dawley rat at 5 mg/kg, iv by LC-MS/MS analysis. The following applies: in vivo. The format is ADME, organism-based. A digest of the protocol:
as §3

Data set [26] in a line: Protein binding in human plasma at 5 uM incubated for 4 hrs by LC-MS/MS analysis. The format is ADME, cell-free. The conditions noted are these: read-out: PPB (converted).
Data set [27] is described as follows: AUC (0 to infinity) in Sprague-Dawley rat at 5 mg/kg, iv by LC-MS/MS analysis. The following applies: in vivo. More on the design: time infinity, route intravenous, dose 5 mg/kg. The format is ADME, organism-based. A digest of the protocol:
as §3

Data set [28] is described as follows: Stability in rat plasma assessed as compound remaining at 5 uM incubated for 4 hrs by LC-MS/MS analysis. Type of data set: ADME, cell-free. The following applies: read-out: Stabilty. A digest of the protocol: as §4

Chain of Cytochrome P450 2C19 (P33261 whole entry): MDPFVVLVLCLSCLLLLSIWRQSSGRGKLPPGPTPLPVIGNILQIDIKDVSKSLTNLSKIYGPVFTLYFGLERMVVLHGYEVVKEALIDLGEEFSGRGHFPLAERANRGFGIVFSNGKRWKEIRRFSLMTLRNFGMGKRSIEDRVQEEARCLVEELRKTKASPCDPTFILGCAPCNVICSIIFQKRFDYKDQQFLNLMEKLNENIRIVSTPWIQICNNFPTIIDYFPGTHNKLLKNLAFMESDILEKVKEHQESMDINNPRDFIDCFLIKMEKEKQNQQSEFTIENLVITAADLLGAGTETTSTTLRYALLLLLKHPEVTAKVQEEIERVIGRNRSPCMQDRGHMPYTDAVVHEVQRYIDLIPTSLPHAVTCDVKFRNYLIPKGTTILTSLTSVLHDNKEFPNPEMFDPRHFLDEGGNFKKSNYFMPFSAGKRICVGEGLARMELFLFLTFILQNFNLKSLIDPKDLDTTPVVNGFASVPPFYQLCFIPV
Chain of Cytochrome P450 2D6 (P10635 whole entry): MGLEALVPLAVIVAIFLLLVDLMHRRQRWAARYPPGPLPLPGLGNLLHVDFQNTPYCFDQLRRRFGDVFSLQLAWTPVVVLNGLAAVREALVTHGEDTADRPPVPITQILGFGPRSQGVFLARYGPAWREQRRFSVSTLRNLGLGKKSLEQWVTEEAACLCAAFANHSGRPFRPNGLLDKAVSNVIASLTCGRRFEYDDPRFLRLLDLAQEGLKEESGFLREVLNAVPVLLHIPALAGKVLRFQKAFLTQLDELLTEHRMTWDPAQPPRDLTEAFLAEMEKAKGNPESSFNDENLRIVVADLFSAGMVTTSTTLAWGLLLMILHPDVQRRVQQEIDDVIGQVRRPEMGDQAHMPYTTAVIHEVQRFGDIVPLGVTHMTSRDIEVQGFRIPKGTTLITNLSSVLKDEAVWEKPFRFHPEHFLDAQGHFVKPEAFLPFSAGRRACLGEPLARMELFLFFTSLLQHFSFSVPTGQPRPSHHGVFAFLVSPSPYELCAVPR
Chain of Cytochrome P450 2C9 (P11712 whole entry): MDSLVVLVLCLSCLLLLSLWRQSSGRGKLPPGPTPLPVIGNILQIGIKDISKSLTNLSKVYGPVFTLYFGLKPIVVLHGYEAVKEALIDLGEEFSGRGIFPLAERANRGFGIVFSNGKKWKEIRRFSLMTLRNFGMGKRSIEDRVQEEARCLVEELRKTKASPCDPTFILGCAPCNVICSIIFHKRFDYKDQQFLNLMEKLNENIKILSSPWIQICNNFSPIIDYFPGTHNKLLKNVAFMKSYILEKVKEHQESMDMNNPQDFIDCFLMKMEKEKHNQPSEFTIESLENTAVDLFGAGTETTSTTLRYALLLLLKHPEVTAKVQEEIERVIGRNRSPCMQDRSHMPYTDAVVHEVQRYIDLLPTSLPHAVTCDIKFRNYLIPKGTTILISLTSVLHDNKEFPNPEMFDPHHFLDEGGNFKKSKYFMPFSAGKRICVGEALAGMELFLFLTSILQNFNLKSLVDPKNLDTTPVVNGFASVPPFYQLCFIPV
Chain of Voltage-gated inwardly rectifying potassium channel KCNH2 (Q12809 whole entry): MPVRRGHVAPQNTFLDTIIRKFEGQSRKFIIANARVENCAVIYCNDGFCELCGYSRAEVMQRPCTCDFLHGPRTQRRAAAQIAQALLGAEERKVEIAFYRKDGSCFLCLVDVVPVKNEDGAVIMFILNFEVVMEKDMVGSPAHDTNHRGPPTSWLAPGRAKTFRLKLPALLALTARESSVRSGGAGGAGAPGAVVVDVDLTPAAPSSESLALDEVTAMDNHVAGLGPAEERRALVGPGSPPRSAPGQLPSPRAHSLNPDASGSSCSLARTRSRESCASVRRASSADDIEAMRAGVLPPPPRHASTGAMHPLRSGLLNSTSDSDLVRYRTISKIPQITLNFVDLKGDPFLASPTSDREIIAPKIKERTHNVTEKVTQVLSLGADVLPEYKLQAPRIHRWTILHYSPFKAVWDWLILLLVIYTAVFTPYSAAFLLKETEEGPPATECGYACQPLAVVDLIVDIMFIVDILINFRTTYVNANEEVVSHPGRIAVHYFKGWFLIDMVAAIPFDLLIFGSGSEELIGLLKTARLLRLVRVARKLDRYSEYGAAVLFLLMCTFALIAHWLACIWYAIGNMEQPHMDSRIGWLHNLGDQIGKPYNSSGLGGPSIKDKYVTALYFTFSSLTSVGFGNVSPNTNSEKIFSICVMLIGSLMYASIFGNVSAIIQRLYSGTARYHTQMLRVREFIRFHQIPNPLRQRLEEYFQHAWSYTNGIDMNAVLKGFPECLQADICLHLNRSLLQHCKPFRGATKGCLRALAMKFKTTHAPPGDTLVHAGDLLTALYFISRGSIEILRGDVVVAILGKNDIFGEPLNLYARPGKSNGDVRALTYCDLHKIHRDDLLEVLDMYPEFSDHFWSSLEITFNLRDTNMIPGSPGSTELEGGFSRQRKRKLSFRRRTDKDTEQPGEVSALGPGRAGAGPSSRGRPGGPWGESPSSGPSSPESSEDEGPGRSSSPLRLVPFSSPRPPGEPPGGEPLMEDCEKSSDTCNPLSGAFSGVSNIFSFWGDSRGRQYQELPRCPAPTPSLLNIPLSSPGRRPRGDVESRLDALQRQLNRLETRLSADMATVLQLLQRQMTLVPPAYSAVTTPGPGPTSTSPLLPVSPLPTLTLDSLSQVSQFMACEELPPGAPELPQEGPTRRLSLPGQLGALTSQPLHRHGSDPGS
Chain of Cytochrome P450 3A4 (P08684 whole entry): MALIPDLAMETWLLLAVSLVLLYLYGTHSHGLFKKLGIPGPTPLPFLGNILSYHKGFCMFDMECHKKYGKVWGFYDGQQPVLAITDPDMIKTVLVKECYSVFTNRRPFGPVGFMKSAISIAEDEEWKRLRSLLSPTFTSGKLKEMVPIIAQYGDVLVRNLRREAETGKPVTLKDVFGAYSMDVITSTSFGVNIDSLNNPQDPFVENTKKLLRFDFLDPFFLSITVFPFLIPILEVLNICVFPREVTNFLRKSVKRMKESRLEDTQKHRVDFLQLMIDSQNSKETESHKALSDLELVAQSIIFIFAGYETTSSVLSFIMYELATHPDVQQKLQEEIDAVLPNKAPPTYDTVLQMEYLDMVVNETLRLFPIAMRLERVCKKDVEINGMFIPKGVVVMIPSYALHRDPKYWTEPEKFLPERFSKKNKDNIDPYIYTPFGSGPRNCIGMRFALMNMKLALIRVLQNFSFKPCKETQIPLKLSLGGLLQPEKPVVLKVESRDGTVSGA

For the compound `Nc1cc(F)c(S(=O)(=O)N2CCC(O)CC2)cc1C(=O)Nc1ccc(Cl)c(F)c1`, the concentration for a half-maximal effect (EC50) in data set [1] amounted to 2180 nM. The selectivity ratio in [2] came out at 9.3. Also, in data set [3], the CC50 at 120 h worked out at 20.3 µM.

As to `Nc1cc(F)c(S(=O)(=O)N2CCC(O)CC2)cc1C(=O)Nc1ccc(C(F)(F)F)c(Cl)c1`, in data set [1], the EC50 was > 3300 nM. Also, in data set [3], the CC50 at 120 h amounted to 8.7 µM.

Regarding `Nc1cc(F)c(S(=O)(=O)N2CCC(O)CC2)cc1C(=O)Nc1ccc(F)c(Cl)c1`, in data set [1], the EC50 amounted to 830 nM. Further, the selectivity ratio in data set [2] stood at 22.3. The CC50 at 120 h in [3] turned out to be 18.5 µM.

Consider `Nc1cc(F)c(S(=O)(=O)N2CCC(O)CC2)cc1C(=O)Nc1ccc(F)c(C(F)F)c1`, for which the figures for the half-life at 1 µM in [4] and in [20] were 29.3 min and 30.6 min, respectively. Further, the IC50 in data set [5] is 20.8 µM; in data set [8] it was > 10 µM; in data set [11], 45.5 µM; in [14] it was 26.7 µM; in data set [16], 25.2 µM; in data set [22], 19 µM. Moreover, the Cmax in [6] was 280 ng/mL. The EC50 in [1] amounted to 290 nM. For the same compound, in [7], the Tmax came out at 1.33 h. Besides, the remaining at 0.5 h, 1 µM in [9] turned out to be 40.5%; in data set [23] it was 54.1%. Moreover, the selectivity ratio in data set [2] amounted to 164. Besides, the AUC(0-t) came out at 1150 ng·h/mL in data set [10] and 2310 ng·h/mL in data set [19]. The fraction unbound at 4 h, 5 µM is 0.108 in [12] and 0.029 in [26]. For the same compound, in data set [13], the Vd was 3.59 L/kg. The remaining at 4 h, 5 µM in data set [15] came to 100%; in data set [28], 99.6%. Also, the half-life in data set [17] was 310 min; in data set [24], 153 min. This compound yielded a bioavailability in [18] of 49.9%. The AUC(0-inf) in data set [21] is 1230 ng·h/mL; in data set [27], 2330 ng·h/mL. Moreover, the clearance in [25] is 36 mL/min/kg. Also, the CC50 at 120 h in data set [3] is 47.5 µM.

Take `Nc1cc(F)c(S(=O)(=O)N2CCC(O)CC2)cc1C(=O)Nc1ccc(Cl)c(C(F)(F)F)c1`: in data set [1], the EC50 is > 3300 nM. In addition, the CC50 at 120 h in data set [3] is 17.8 µM.

With `Nc1cc(F)c(S(=O)(=O)N2CCC(O)CC2)cc1C(=O)Nc1ccc(Cl)c(Cl)c1`, in [1], the EC50 came out at 2070 nM. The selectivity ratio in [2] was found to be 9.9. Also, the CC50 at 120 h in [3] came to 20.4 µM.

For the compound `Nc1cc(F)c(S(=O)(=O)N2CCC(O)CC2)cc1C(=O)Nc1cccc(F)c1`, the concentration giving a half-maximal response (EC50) in data set [1] amounted to 830 nM. Moreover, in [2], the selectivity ratio is 35.3. The CC50 at 120 h in data set [3] was determined as 29.3 µM.

For the compound `Nc1cc(F)c(S(=O)(=O)N2CCC(O)CC2)cc1C(=O)Nc1ccc(F)c(C(F)(F)F)c1`, the EC50 in data set [1] turned out to be 2180 nM. The selectivity ratio in data set [2] is 21.7. Also, the CC50 at 120 h in [3] worked out at 47.3 µM.
